An excerpt weighted towards active compounds, which were near 2.8% of everything screened.
EP2 antag – human EP2 receptor antagonists, primary screen, TR-FRET cAMP, C6 glioma cells; Prostaglandin E2 receptor EP2 subtype (Homo sapiens), P43116; AID 1422, 2008; 260,000 compounds, 0.52% hits; inhibition, % at 25 µM; C6 glioma cells expressing human EP2; cells stimulated with saturating PGE2;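 active means percent inhibition above 40 after rounding to a whole number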;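 further: rat C6 glioma host cells with rolipram phosphodiesterase inhibitor present; the protocol text gives 20 µM as final concentration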
Target sequence (P43116 whole entry, looked up): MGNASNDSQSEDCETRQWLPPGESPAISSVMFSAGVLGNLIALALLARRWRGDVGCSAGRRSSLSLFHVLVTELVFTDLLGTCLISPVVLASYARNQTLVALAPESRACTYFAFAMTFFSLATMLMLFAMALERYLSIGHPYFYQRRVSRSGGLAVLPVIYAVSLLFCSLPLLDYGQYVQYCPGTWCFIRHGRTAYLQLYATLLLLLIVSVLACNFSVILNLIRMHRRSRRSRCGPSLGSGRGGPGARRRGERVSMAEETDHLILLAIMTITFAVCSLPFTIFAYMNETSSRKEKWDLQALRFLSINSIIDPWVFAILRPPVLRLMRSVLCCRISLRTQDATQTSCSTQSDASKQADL
EP2 modulator – EP2 receptor modulators, cAMP readout, primary screen, cell-based, HTRF cAMP, PGE2 stimulation; Prostaglandin E2 receptor EP2 subtype (Homo sapiens), P43116; EP2-expressing cells, cAMP HTRF FRET, PGE2 co-stimulation; induction, % at 25 µM; 260,000 compounds, 0.83% hits;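 active means compounds whose cAMP rise, as percent of the full-agonist control response, exceeds 60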;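 further: rat C6 glioma line stably carrying human EP2 under a CMV promoter; the protocol text gives 20 µM as final concentration; 100% = response of wells given 1 µM PGE2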
NPY-Y2 antag – NPY-Y2 receptor antagonists, primary screen, cell-based; 140,000 compounds, 0.99% hits; AID 793, 2007; Neuropeptide Y receptor type 2 (Homo sapiens), P49146; NPY-Y2 expressing cells, antagonist mode; inhibition, % at 2.7 µM; in the data active means inhibition above about 17%;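 further: 0% = vehicle with agonist challenge and 100% = reference antagonist with challenge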
NPY2 pot ag – NPY-Y2 potentiators or agonists, primary screen, cell-based. Neuropeptide Y receptor type 2 (Homo sapiens), P49146. cells expressing NPY-Y2, potentiator/agonist read-out. activation, % at 3.6 µM. 220,000 compounds, 0.45% hits; in the data active means activation above about 27%;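 further: cells stimulated with NPY near EC25 plus isoproterenol at EC100; 0% = vehicle plus submaximal agonist and 100% = vehicle plus saturating agonist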
NPY1 pot ag – NPY-Y1 receptor potentiators or agonists, primary screen, cell-based; NPY-Y1 expressing cells, potentiator/agonist activation; activation, % at 3.6 µM; 220,000 compounds, 0.37% hits; AID 1304, 2008; in the data active means activation above about 33%, passing the limit was not always enough;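 further: cells stimulated with NPY at EC10 then isoproterenol at EC100; 0% = low agonist plus stimulus and 100% = saturating agonist plus stimulus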
Target sequence (P25929 whole entry, looked up): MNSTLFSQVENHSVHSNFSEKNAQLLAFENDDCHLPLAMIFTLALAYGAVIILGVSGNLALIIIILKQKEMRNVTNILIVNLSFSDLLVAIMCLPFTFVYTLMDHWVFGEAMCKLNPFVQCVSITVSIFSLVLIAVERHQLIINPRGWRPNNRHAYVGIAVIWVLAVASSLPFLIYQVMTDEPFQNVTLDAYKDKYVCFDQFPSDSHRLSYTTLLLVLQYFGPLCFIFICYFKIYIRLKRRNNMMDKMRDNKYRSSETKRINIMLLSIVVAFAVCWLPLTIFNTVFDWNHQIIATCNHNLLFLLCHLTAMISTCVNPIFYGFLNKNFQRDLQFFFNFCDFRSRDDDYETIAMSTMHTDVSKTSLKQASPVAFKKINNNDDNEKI
NPY-Y1 antag – NPY-Y1 receptor antagonists, primary screen, cell-based; Neuropeptide Y receptor type 1 (Homo sapiens), P25929; HEK293-CNG Y1 cells, membrane potential fluorescence; NPY at EC95, then isoproterenol; inhibition, % at 3.6 µM; 200,000 compounds, 1% hits; AID 1040, 2008;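 active means inhibition above the campaign mean inhibition of all tested compounds plus 3 SD, cut at about 20% in these data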;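 further: 0% = DMSO wells given NPY plus isoproterenol and 100% = isoproterenol alone without NPY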
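Material: Y1- and CNG-channel-expressing HEK293 cells / Probe or stimulus: NPY 25 nM then isoproterenol 1 µM plus Ro 20-1724 25 µM / Doses: 3.6 µM single dose, DMSO 0.4% / Schedule: compound incubation 1 h at room temperature, readout 45 min post-stimulation / Signal: membrane potential fluorescence / Benchmarks: isoproterenol-only wells as full block versus NPY-plus-isoproterenol wells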
NPY-Y2 pot conf – NPY-Y2 potentiators or agonists, confirmation, cell-based. cell-based NPY-Y2 potentiator/agonist assay. shares compounds with NPY2 pot ag. 450 compounds, 20% hits. activation, % at 3.6 µM. AID 1539, 2009; in the data active means activation above about 33%
NPY-Y1 counter – NPY-Y1 potentiators or agonists, counter-screen for NPY-Y2 potentiator project, cell-based, fluorescence; shares compounds with NPY2 pot ag; activation, % at 3.6 µM; 450 compounds, 20% hits; Y1 HEK293-CNG cells, membrane potential fluorescence; in the data active means activation above about 45%;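 further: cells stimulated with submaximal NPY then isoproterenol with phosphodiesterase inhibitor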
NPY-Y1 ag 2 – NPY-Y1 direct agonists, selectivity assay for NPY-Y2 potentiator project, cell-based, fluorescence | AID 1702, 2009 | 450 compounds, 37% hits | activation, % at 3.6 µM | shares compounds with NPY2 pot ag | HEK293 Y1-CNGC, membrane potential fluorescence, agonism;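 active means activation above the mean of DMSO-only control wells plus 3 SD, cut at about 18% in these data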;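 further: cells stimulated with 1 µM isoproterenol plus the PDE inhibitor Ro 20-1724; 0% = isoproterenol with DMSO and no NPY and 100% = 40 nM NPY; Y1 agonists lower the membrane potential dye signal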
CNGC inhibitor – CNGC cAMP sensor activity inhibitors, counter-screen for NPY-Y2 potentiator project, cell-based, HEK293-CNG parental, membrane potential fluorescence. inhibition, % at 3.6 µM. 450 compounds, 32% hits. shares compounds with NPY2 pot ag. AID 1703, 2009. isoproterenol cAMP;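 active means inhibition above the control-well mean plus 3 SD of those wells, cut at about 22% in these data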;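 further: 0% = DMSO with isoproterenol and 100% = DMSO without isoproterenol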
NPY-Y2 ag 2 – NPY-Y2 direct agonists, counter-screen for NPY-Y2 potentiator project, cell-based, fluorescence; HEK293 Y2/CNGC cells, membrane potential fluorescence, agonist mode; shares compounds with NPY2 pot ag; AID 1710, 2009; activation, % at 3.6 µM; 450 compounds, 56% hits;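 active means activation above the mean of solvent-only control wells plus 3 SD, cut at about 10% in these data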;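 further: cells stimulated by isoproterenol with no NPY added so direct agonism is tested; 0% = DMSO with isoproterenol alone and 100% = NPY at EC100 plus isoproterenol; agonism lowers probe fluorescence through less cAMP and CNG channel opening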
* = called active by the depositor; / = no result shown.

SMILES	EP2 antag	EP2 modulator	NPY-Y2 antag	NPY2 pot ag	NPY1 pot ag	NPY-Y1 antag	NPY-Y2 pot conf	NPY-Y1 counter	NPY-Y1 ag 2	CNGC inhibitor	NPY-Y2 ag 2
COc1ccc(-c2csc(N3CCN(c4cc(C)nc5ccccc45)CC3)n2)cc1OC	17	-21	/	32*	-1	8	40*	39	16	33*	29*
CCOc1ccc2ccccc2c1C1C(C(=O)OC)=C(N)OC2=C1C(=O)CC(C)(C)C2 (stereo not drawn)	6	35	/	/	/	/	/	/	/	/	/
C=CCn1c(=O)c(C(=O)NCCN(CC)CC)c(O)c2ccccc21	6	-4	4	-10	-18	3	/	/	/	/	/
CCOC(=O)c1c(C2CC2)csc1NC(=O)COC(=O)c1cnc(Cl)c(Cl)c1	16	45	6	60*	15	-2	-11	-22	-26	-12	-14
O=C1c2ccsc2SCCN1Cc1ccc(Cl)cc1	11	15	5	-11	21	6	/	/	/	/	/
CN1CCC[C@H]1c1cccnc1	8	18	/	/	/	/	/	/	/	/	/
Nc1c(-c2ccccc2)c(CSc2nc3ccccc3[nH]2)nn1-c1ccc(Cl)cc1	5	7	2	29*	13	3	33	29	17	21	33*
CC(=O)c1ccc(NC(=O)COC(=O)c2ccccc2N=Nc2ccc(N(C)C)cc2)cc1	7	15	-6	44*	33	-3	48*	62*	50*	44*	41*
Cc1cc(-c2cn3c(C)c(C)nnc3n2)ccc1NC(=O)C1CCN(S(C)(=O)=O)CC1	/	-33	/	/	/	/	/	/	/	/	/
Cc1cc2ccccc2nc1SCC(=O)Nc1nc2c(s1)CCCC2	17	30	/	/	/	/	/	/	/	/	/
O=C(/C=C/c1cn(-c2ccccc2)nc1-c1cccnc1)N1CCCC1	7	-7	/	28*	20	-2	12	22	12	4	15*
COc1cccc(-c2nnn(CC(=O)Nc3ccc(N(C)C)cc3)n2)c1	3	-11	/	/	/	/	/	/	/	/	/
Cc1ccc(-c2n[nH]c(=S)n2/N=C/c2c(C)nn(-c3ccccc3)c2C)cc1	9	45	7	-7	8	-2	/	/	/	/	/
O=C1C2CC=CCC2C(=O)N1c1ccc(NCCc2ccc(O)cc2)c([N+](=O)[O-])c1 (stereo not drawn)	10	-68	-2	46*	40	-10	5	-2	4	10	13*
O=C1/C(=C/c2ccc(O)c(O)c2)SC(=S)N1Nc1ccccc1	6	-27	/	39*	31	-9	34*	41	25*	18	28*
CCn1nnc(NC(=O)c2cccc(F)c2)n1	11	4	/	/	/	/	/	/	/	/	/
O=C(NNc1ccc(C(F)(F)F)cc1[N+](=O)[O-])c1ccc(NS(=O)(=O)c2ccc(F)cc2)cc1	9	5	-6	45*	38	-12	58*	72*	62*	62*	62*
O=C(O)C1CC=CCC1C(=O)N1CCN(c2nc(-c3ccccc3)c3ccccc3n2)CC1 (stereo not drawn)	/	57	7	37*	43	14	17	2	18*	-6	14*
O=C(Nc1ccccc1C(=O)N1CCCC1)c1ccc(Cl)c([N+](=O)[O-])c1	3	-13	/	28*	35	-12	3	7	5	-3	10*
O=C(Nc1ccccc1N1CCOCC1)c1ccccc1F	9	42	/	/	/	/	/	/	/	/	/
CC1CN(c2nc3c(c(=O)[nH]2)CCN(Cc2ccc(F)cc2)C3)CC(C)O1 (stereo not drawn)	/	-2	/	/	/	/	/	/	/	/	/
COc1ccc(OCC(=O)N2CCN(c3cccc(Cl)c3)CC2)cc1	/	-27	7	8	-9	4	/	/	/	/	/
CCOc1nc(N=C(N)N)nc2c(C)cccc12	/	-2	1	38*	31	5	1	2	2	8	8
O=C(Nc1ncnc2sc3c(c12)CCC3)c1cccc(Cl)c1	8	36	/	/	/	/	/	/	/	/	/
O=S(=O)(c1cnc(Cl)c(Cl)c1)N1CCc2ccccc21	8	-19	/	42*	31	/	21	17	11	32*	23*
SMILES	EP2 antag	EP2 modulator	NPY-Y2 antag	NPY2 pot ag	NPY1 pot ag	NPY-Y1 antag	NPY-Y2 pot conf	NPY-Y1 counter	NPY-Y1 ag 2	CNGC inhibitor	NPY-Y2 ag 2
O=C(NC1CCCCC1)C(c1ccc(F)cc1)N(C(=O)c1cccs1)c1ccc2c(c1)OCO2 (stereo not drawn)	10	13	0	4	9	3	/	/	/	/	/
CC(C)(C)n1cc(S(=O)(=O)c2ccccc2)[nH]c1=O	3	22	/	41*	-2	3	-1	2	-2	0	9
CCN(CC)C(=O)CSc1ncnc2sc(C)c(C)c12	2	-3	/	-7	-6	-4	/	/	/	/	/
Cc1cccc2sc(N(CCN(C)C)C(=O)/C=C/c3cccs3)nc12	4	25	1	53*	12	10	91*	112*	97*	86*	100*
Cc1cccc2cc(CN(C(=S)NCc3ccco3)C3CCCCC3)c(=O)[nH]c12	15	7	/	/	/	/	/	/	/	/	/
CN1C/C(=N\S(=O)(=O)c2ccccc2)N(C)C1=O	8	12	-1	101*	39	10	-2	6	-1	1	0

Screening data as filed in PubChem BioAssay.
